Data published in PMC3495079 (Biochemistry, 2012).

Tests used:
HsDcpS = molecular target: T1, HsDcpS (Homo sapiens, UniProt Q96C86); test: HPLC analysis of cap analog hydrolysis by recombinant DcpS; assay type: biochemical; details: condition (2): 20 °C, pH 7.6; 15 μM substrate; 0.02 μM DcpS; 60 min or 24 h
T1 sequence (Q96C86 1-337): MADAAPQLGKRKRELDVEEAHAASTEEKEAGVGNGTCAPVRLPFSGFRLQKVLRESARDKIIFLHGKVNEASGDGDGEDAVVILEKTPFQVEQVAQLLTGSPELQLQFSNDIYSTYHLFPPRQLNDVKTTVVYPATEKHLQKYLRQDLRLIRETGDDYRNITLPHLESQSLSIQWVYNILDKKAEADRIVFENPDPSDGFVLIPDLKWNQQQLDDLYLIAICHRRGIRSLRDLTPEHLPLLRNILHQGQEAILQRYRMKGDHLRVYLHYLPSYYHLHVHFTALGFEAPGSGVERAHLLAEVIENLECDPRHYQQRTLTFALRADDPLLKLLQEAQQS
How it was run: (§1)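 His-tagged recombinant enzyme was expressed in E. coli and purified by Ni-NTA and gel filtration. Cap analog (15 μM) was preincubated 10 min, then DcpS was added at 0.02 or 0.2 μM. Buffers were Tris/MgAc/(NH4)2SO4 at 37 °C, or Tris/KCl/EDTA/DTT at 20 °C. Aliquots were taken at 5–60 min and 24 h and heat-stopped (97 °C, 2.5 min). Reverse-phase HPLC used a methanol/KH2PO4 gradient with A260 and fluorescence detection. Products were identified by retention time, and % substrate hydrolyzed was recorded.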

recombinant CeDcpS = details: substrate m^7GpppBODIPY; cited from earlier work
AsDcpS = AsDcpS (Ascaris suum, UniProt D3K0N9); test: HPLC analysis of cap analog hydrolysis by recombinant DcpS; assay type: biochemical, A. suum; details: condition (2): 20 °C, pH 7.6; 15 μM substrate; 0.02 μM DcpS
CeDcpS = molecular target: T2, CeDcpS (Caenorhabditis elegans, UniProt G5EFS4); test: HPLC analysis of cap analog hydrolysis by recombinant DcpS; assay type: biochemical, C. elegans; details: condition (2): 20 °C, pH 7.6; 15 μM substrate; 0.02 μM DcpS
T2 sequence (G5EFS4 1-311): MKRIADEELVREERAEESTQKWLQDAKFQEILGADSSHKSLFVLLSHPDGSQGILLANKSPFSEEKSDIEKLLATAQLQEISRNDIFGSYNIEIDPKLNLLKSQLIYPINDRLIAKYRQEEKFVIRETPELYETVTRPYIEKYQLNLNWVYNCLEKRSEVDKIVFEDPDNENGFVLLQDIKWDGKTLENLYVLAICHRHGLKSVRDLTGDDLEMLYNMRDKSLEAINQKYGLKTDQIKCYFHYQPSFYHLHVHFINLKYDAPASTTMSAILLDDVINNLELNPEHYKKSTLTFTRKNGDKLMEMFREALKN
How it was run: as §1

Chain of AsDcpS (D3K0N9 whole entry): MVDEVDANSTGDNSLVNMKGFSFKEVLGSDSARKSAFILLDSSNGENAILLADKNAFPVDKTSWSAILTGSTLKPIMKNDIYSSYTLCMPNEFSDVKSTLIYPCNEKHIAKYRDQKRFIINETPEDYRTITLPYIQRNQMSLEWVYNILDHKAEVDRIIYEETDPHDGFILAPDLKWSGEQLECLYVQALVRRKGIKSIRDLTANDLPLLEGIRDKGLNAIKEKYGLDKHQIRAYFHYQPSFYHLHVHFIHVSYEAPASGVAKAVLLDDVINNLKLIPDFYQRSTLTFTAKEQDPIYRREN

Question: Which “Hydrolysis by DcpS (HPLC, Figure 3)” value (HsDcpS) does the source give for CN(C)c1nc2c(c(=O)[nH]1)[n+](C)cn2[C@@H]1O[C@H](COP(=O)(O)OP(=O)(O)OP(=O)(O)OC[C@H]2O[C@@H](n3cnc4c(=O)[nH]c(N)nc43)[C@H](O)[C@@H]2O)[C@@H](O)[C@H]1O [m3^2,2,7GpppG] here?
Answer: not observed

Question: And the Ki (recombinant CeDcpS)?
Answer: 28 µM

Question: And the “Hydrolysis by DcpS (HPLC, Figure 3)” value (AsDcpS)?
Answer: readily hydrolyze

Question: What about the “Hydrolysis by DcpS (HPLC, Figure 3)” value (CeDcpS) of the same molecule?
Answer: readily hydrolyze
